Active and inactive are the calls of the source. The calls are words filed in the database; no cut-off is given here.
Assays:
[1] = biological target: Glutamate [NMDA] receptor; test: (§1) Binding affinity against dextromethorpin binding site associated with N-methyl-D-aspartate glutamate receptor from guinea pig mitochondrial pellet P2 determined using [3H]1 as radioligand.; type: protein-complex assay, Cavia porcellus
Summary of the method: (§2)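 Guinea pig brain crude mitochondrial P2 fraction (11500g pellet, De Robertis-based) was used in Tris-HCl pH 7.4. [3H]dextromethorphan at 5 nM final was incubated with ~0.3 mg tissue for 20 min at 23 °C, with displacer at 10^-9–10^-5 M. Nonspecific binding was defined with 100 µM unlabelled ligand. Samples were filtered on GF/B and counted by scintillation.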

Glutamate NMDA receptor [2] = test: Binding affinity against dextromethorpin binding site of N-methyl-D-aspartate glutamate receptor from rat brain using [3H]1
Summary of the method: (§3)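 Rat brain membranes were the 100000g pellet of the 1000g supernatant, in 50 mM Tris-HCl pH 7.4. [3H]dextromethorphan (5 nM final) was incubated with ~0.3 mg membranes for 20 min at 23 °C, with displacer at 10^-9–10^-5 M. Nonspecific binding was defined with 100 µM unlabelled ligand. Samples were filtered on GF/B in cold Tris/choline chloride/Triton wash and counted by scintillation.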

[3] = biological target: T1, Glutamate NMDA receptor (Rattus norvegicus) (UniProt P35439+Q00959+Q00960+Q00961+Q62645+Q8VHN2+Q9R1M7); test: (§4) Binding affinity against PCP binding site associated with N-methyl-D-aspartate glutamate receptor from rat synaptic plasma membrane(SPM) determined using [3H]TCP as radioligand.; settings: concentration not given here
Summary of the method: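 Rat brain (minus cerebellum) crude synaptic plasma membranes, washed repeatedly in 5 mM Tris-HCl pH 7.4; about 0.2 mg incubated with 5 nM [3H]TCP for 60 min at 23 °C, 0.5 mL final volume. Displacers tested at 10^-9–10^-5 M; cold PCP defines nonspecific binding. Bound ligand collected by filtration on PEI-soaked GF/B filters and counted by scintillation.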

[4] = biological target: Glutamate [NMDA] receptor; test: Inhibition of [3H]1 binding to dextromethorpin binding site of guinea pig microsomal pellet P3 N-methyl-D-aspartate glutamate receptor; design: species or system Cavia porcellus
Summary of the method: (§5)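 Guinea pig brain microsomal P3 fraction (100000g, 60 min pellet) was used in Tris-HCl pH 7.4. [3H]dextromethorphan at 5 nM final was incubated with ~0.5 mg tissue for 20 min at 23 °C, with displacer at 10^-9–10^-5 M. Nonspecific binding was defined with 100 µM unlabelled ligand. Samples were filtered on GF/B in cold Tris/choline chloride/Triton buffer and counted.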

Glutamate NMDA receptor [5] = test: Binding affinity against glycine binding site of N-methyl-D-aspartate glutamate receptor from rat synaptic plasma membrane(SPM) using [3H]glycine; NA = No effect
[6] = biological target: Glutamate [NMDA] receptor; test: Binding affinity against dextromethorpin binding site associated with N-methyl-D-aspartate glutamate receptor from guinea pig microsomal pellet (P3) using [3H]1 as radioligand.; design: species or system Cavia porcellus; summary of the method: as §5
[7] = biological target: T1, Glutamate NMDA receptor (Rattus norvegicus); test: as §4
Summary of the method: (§6)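 Crude rat brain synaptic plasma membranes (cerebellum removed, extensively washed) were used in 5 mM Tris-HCl pH 7.4. [3H]TCP at 5 nM final was incubated with ~0.2 mg membranes for 60 min at 23 °C. Nonspecific binding was defined with cold phencyclidine. Samples were filtered on GF/B pre-soaked in 0.5% PEI, washed with 5 mM Tris pH 7.7 and counted.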

Glutamate NMDA receptor [8] = test: Binding affinity against dextromethorpin binding site associated with N-methyl-D-aspartate glutamate receptor from rat brain using [3H]1 as radioligand.; summary of the method: as §3
Glutamate NMDA receptor [9] = test: Binding affinity against glycine binding site associated with N-methyl-D-aspartate glutamate receptor from rat synaptic plasma membrane using [3H]glycine as radioligand.
Rattus norvegicus [10] = test: Anticonvulsant activity in rat supramaximal electroshock (MES) test expressed as % rats protected at a dose of 50 mg/kg.; type: functional
Summary of the method: (§7)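 Rats were given the compound sc in freshly diluted normal saline (DMSO or HCl-assisted dissolution for some compounds) at 1-2 mL/kg. Vehicle-injected controls were run. Rats were tested at 30 min after injection. The read-out is the % of rats protected from convulsion in the MES test at the stated doses, with n = 10 rats.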

[11] = biological target: T1, Glutamate NMDA receptor (Rattus norvegicus); test: Binding affinity against PCP binding site associated with N-methyl-D-aspartate glutamate receptor from rat synaptic plasma membrane(SPM) determined using [3H]TCP as radioligand.;NA = No effect; settings: concentration not given here; summary of the method: as §6
Rattus norvegicus [12] = test: Anticonvulsant activity in rat supramaximal electroshock (MES) test within a dose range of 15-60 mg/kg administered subcutaneously; type: functional; settings: sc
Summary of the method: (§8)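 The compound was given sc in freshly diluted normal saline at 1-2 mL/kg across the stated dose range, with vehicle-injected controls. MES protection was scored 30 min post-dose, with n = 10 rats. ED50 was derived from the dose-response and reported with 95% confidence limits, in mg/kg and µmol/kg.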

Rattus norvegicus [13] = test: Anticonvulsant activity in rat supramaximal electroshock (MES) test within a dose range of 15-60 mg/kg.; type: functional; summary of the method: as §8
Rattus norvegicus [14] = test: Anticonvulsant activity in rat supramaximal electroshock (MES) test expressed as % rats protected at a dose of 1.25-10 mg/kg.; type: functional; summary of the method: as §7
[15] = biological target: T2, Glutamate [NMDA] receptor (Homo sapiens) (UniProt Q05586+Q12879+Q13224+O15399+O60391+Q14957+Q8TCU5); test: Binding affinity against dextromethorpin binding site associated with N-methyl-D-aspartate glutamate receptor from guinea pig microsomal pellet P3 determined using [3H]1 as radioligand.; settings: Cavia porcellus; target entry is the homologue from another species; concentration not given here; summary of the method: as §5
[16] = biological target: T2, Glutamate [NMDA] receptor (Homo sapiens); test: as §1; type: functional; settings: Cavia porcellus; target entry is the homologue from another species; concentration not given here; summary of the method: as §2
[17] = biological target: T1, Glutamate NMDA receptor (Rattus norvegicus); test: Binding affinity against dextromethorpin binding site associated with N-methyl-D-aspartate glutamate receptor from rat brain determined using [3H]1 as radioligand.; settings: concentration not given here; summary of the method: as §3
[18] = biological target: T1, Glutamate NMDA receptor (Rattus norvegicus); test: (§9) Binding affinity against glycine binding site associated with N-methyl-D-aspartate glutamate receptor from rat synaptic plasma membrane(SPM) determined using [3H]glycine as radioligand.;NA = No effect
Rattus norvegicus [19] = test: Anticonvulsant activity in rat supramaximal electroshock (MES) test expressed as % rats protected at a dose of 2.5-50 mg/kg.; type: functional; summary of the method: as §7
[20] = biological target: T1, Glutamate NMDA receptor (Rattus norvegicus); test: Binding affinity against PCP binding site associated with N-methyl-D-aspartate glutamate receptor from rat synaptic plasma membrane(SPM) determined using [3H]TCP as radioligand; settings: concentration not given here; summary of the method: as §6
Rattus norvegicus [21] = test: Anticonvulsant activity in rat supramaximal electroshock (MES) test expressed as % rats protected at a dose of 5-40 mg/kg.; type: functional; summary of the method: as §7
Rattus norvegicus [22] = test: Anticonvulsant activity in rat supramaximal electroshock (MES) test expressed as % rats protected at a dose of 15-60 mg/kg.; type: functional; summary of the method: as §7
Rattus norvegicus [23] = test: Anticonvulsant activity in rat supramaximal electroshock (MES) test expressed as % rats protected at a dose of 40 mg/kg.; type: functional; summary of the method: as §7
Rattus norvegicus [24] = test: Anticonvulsant activity in rat supramaximal electroshock (MES) test expressed as % rats protected at a dose of 25-100 mg/kg.; type: functional; summary of the method: as §7
[25] = biological target: T2, Glutamate [NMDA] receptor (Homo sapiens); settings: Cavia porcellus; 10e-5 M
[26] = biological target: T2, Glutamate [NMDA] receptor (Homo sapiens); settings: Cavia porcellus; Plasma; 10e-5 M
[27] = biological target: T1, Glutamate NMDA receptor (Rattus norvegicus); settings: 10e-5 M
Rattus norvegicus [28] = test: Anticonvulsant activity in rat supramaximal electroshock (MES) test expressed as % rats protected at a dose of 25-50 mg/kg.; type: functional; summary of the method: as §7
Glutamate NMDA receptor [29] = test: as §4; summary of the method: as §6
Rattus norvegicus [30] = test: Anticonvulsant activity was determined in rat supramaximal electroshock (MES) test within a dose range of 15-60 mg/kg after (sc) administration; type: functional; summary of the method: as §8
Rattus norvegicus [31] = test: Anticonvulsant activity in rat supramaximal electroshock (MES) test expressed as % rats protected at a dose of 12.5-50 mg/kg.; type: functional; summary of the method: as §7
[32] = biological target: Glutamate [NMDA] receptor; test: Binding affinity against dextromethorpin binding site associated with N-methyl-D-aspartate glutamate receptor from guinea pig mitochondriall pellet P2 determined using [3H]1 as radioligand.; type: protein-complex assay, Cavia porcellus; summary of the method: as §2
Glutamate NMDA receptor [33] = test: as §9
Rattus norvegicus [34] = test: Anticonvulsant activity in rat supramaximal electroshock (MES) test expressed as % rats protected at a dose of 2.5-10 mg/kg.; type: functional; summary of the method: as §7
Rattus norvegicus [35] = test: Anticonvulsant activity in rat supramaximal electroshock (MES) test expressed as % rats protected at a dose of 10 and 25 mg/kg.; type: functional; summary of the method: as §7

Row | SMILES | IC50 [1] | IC50 (Glutamate NMDA receptor [2]) | IC50 [4] | IC50 (Glutamate NMDA receptor [5]) | ED50 (Rattus norvegicus [13]) | further results
1 | CN(C)CCCN1c2ccccc2Sc2ccc(Cl)cc21 [CHLORPROMAZINE] | 1.1 µM | 1.3 µM | 0.6 µM | Not Active |  | inhibition [3]: 25%
2 | CN1CCC23CCCCC2C1Cc1ccc(OCc2ccccc2)cc13 (centres undefined) | 0.27 µM |  |  |  |  | IC50 [6]: 0.15 µM; inhibition ([7]; concentration not given here): 39%; IC50 (Glutamate NMDA receptor [8]): 3.1 µM; IC50 (Glutamate NMDA receptor [9]): Not Active; Protection (Rattus norvegicus [10]): 30%
3 | CC(C)Oc1ccc2c(c1)C13CCCCC1C(C2)N(C)CC3 (centres undefined) | 0.15 µM | 0.88 µM | 0.12 µM | Not Active | 9.4 µmol/kg | inhibition [11]: 59%; ED50 (Rattus norvegicus [12]): 3.9 mg/kg; Protection (Rattus norvegicus [14]): 90%
4 | CN1CCC23CCCCC2C1Cc1ccc(Oc2nc(-c4ccccc4)nc4ccccc24)cc13 (centres undefined) |  |  |  |  |  | inhibition [15]: 50%; inhibition [16]: 25%; inhibition [17]: 19%; inhibition [18]: inactive; Protection (Rattus norvegicus [19]): 10%
5 | CCCCOc1ccc2c(c1)C13CCCCC1C(C2)N(C)CC3 (centres undefined) | 0.16 µM | 1.5 µM | 0.1 µM | Not Active |  | inhibition [20]: 58%; Protection (Rattus norvegicus [21]): 40%
6 | COc1ccc2c(c1)C13CCCCC1C(C2)N(C)CC3 (stereo not drawn) [RACEMETHORPHAN] | 0.24 µM |  | 0.49 µM | Not Active | 109 µmol/kg | ED50 (Rattus norvegicus [12]): 38 mg/kg; Protection (Rattus norvegicus [22]): 70%
7 | CN(C)c1ccc2c(c1)C13CCCCC1C(C2)N(C)CC3 (centres undefined) | 0.68 µM | 4.4 µM | 1.1 µM | Not Active |  | inhibition [7]: 45 µM; Protection (Rattus norvegicus [23]): 40%
8 | CN1CCC23CCCCC2C1Cc1ccccc13 (centres undefined) | 1.7 µM | 1.3 µM | 1 µM | Not Active |  | inhibition ([7]; concentration not given here): 53%; Protection (Rattus norvegicus [24]): 0%
9 | C[C@]12N[C@H](Cc3ccccc31)c1ccccc12 |  |  |  |  |  | inhibition [25]: 19%; inhibition [26]: 20%; inhibition [27]: 42%
10 | CN1CCC23CCCCC2C1Cc1ccc(N=C=S)cc13 (centres undefined) | 0.44 µM | 1.5 µM | 0.17 µM | Not Active |  | inhibition ([7]; concentration not given here): 60%; Protection (Rattus norvegicus [28]): 0%
11 | CN1CCC23CCCCC2C1Cc1ccc(N)cc13 (centres undefined) | 6.4 µM |  | 4.4 µM | Not Active | 76 µmol/kg | IC50 (Glutamate NMDA receptor [29]): 7.8 µM; inhibition [17]: 45%; ED50 (Rattus norvegicus [30]): 25 mg/kg; Protection (Rattus norvegicus [31]): 100%
12 | CN1CC[C@]23CCCC[C@H]2[C@H]1Cc1ccc(O)cc13 [LEVORPHANOL] |  | 7.7 µM | 2.7 µM |  | 12 µmol/kg | IC50 (Glutamate NMDA receptor [29]): 1.2 µM; IC50 [32]: 2.5 µM; IC50 (Glutamate NMDA receptor [33]): Not Active; ED50 (Rattus norvegicus [12]): 5 mg/kg; Protection (Rattus norvegicus [34]): 90%
13 | CCOc1ccc2c(c1)C13CCCCC1C(C2)N(C)CC3 (centres undefined) | 0.09 µM | 0.42 µM | 0.13 µM | Not Active | 17.4 µmol/kg | inhibition [20]: 75%; ED50 (Rattus norvegicus [12]): 5.6 mg/kg; Protection (Rattus norvegicus [35]): 90%
14 | CN1CCC23CCCCC2C1Cc1ccc(Cl)cc13 (centres undefined) | 0.37 µM | 1.1 µM | 0.21 µM | Not Active |  | IC50 (Glutamate NMDA receptor [29]): 5.5 µM; Protection (Rattus norvegicus [28]): 10%
15 | c1ccc(C2(N3CCCCC3)CCCCC2)cc1 [PHENCYCLIDINE] |  |  |  |  |  | IC50 (Glutamate NMDA receptor [29]): 0.18 µM
16 | CNc1ccc2c(c1)C13CCCCC1C(C2)N(C)CC3 (centres undefined) | 0.48 µM | 3.6 µM | 1.3 µM | Not Active |  | inhibition ([7]; concentration not given here): 43%; Protection (Rattus norvegicus [24]): 0%

From ChEMBL document CHEMBL1126312, “Synthesis and evaluation of 3-substituted 17-methylmorphinan analogs as potential anticonvulsant agents” (J Med Chem, 1992)
